According to ChEMBL document CHEMBL1128333, “Derivatives of cis-2-amino-8-hydroxy-1-methyltetralin: mixed 5-HT1A-receptor agonists and dopamine D2-receptor antagonists” (J Med Chem, 1995):

Columns and labels:
Rattus norvegicus [1] = species on record: Rattus norvegicus; experiment: HVA (Homovanillic acid)content of rat striatum reflecting DA metabolism and turnover; assay type: functional; design: concentration or dose not given beside the values
Rattus norvegicus [2] = experiment: Cage leaving response was studied in rats after subcutaneous administration of 1 uM/Kg of compound; 0/7; assay type: functional
Rattus norvegicus [3] = experiment: Change in body temperature was studied in rats upon subcutaneous administration of 1 uM/Kg of compound; assay type: functional
Summary of the method: (§1)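 Rectal temperature was taken with an electrical thermometer, probe inserted 3.5 cm, before and 30 min after sc injection in 0.9% NaCl. Values are the change from the preinjection reading, analysed by Tukey HSD versus saline-treated rats. Male Sprague–Dawley rats, 260–310 g.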

Rattus norvegicus [4] = experiment: Flat body posture behavior was studied in rats after subcutaneous administration of 1 uM/Kg of compound; 7/7; assay type: functional
Summary of the method: (§2)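 Test compounds were given at 32 μmol/kg and the reference 5-HT1A agonist at 1 μmol/kg. Flat body posture, forepaw treading and hind limb abduction were each scored as absent or present. Values are animals showing the behavior out of animals tested, analysed by Fisher's exact test. Male Sprague–Dawley rats, 260–310 g.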

Rattus norvegicus [5] = experiment: Forepaw treading (FPT) behavior was studied in rats after subcutaneous administration of 1 uM/Kg of compound; 7/7; assay type: functional; summary of the method: as §2
Rattus norvegicus [6] = species on record: Rattus norvegicus; experiment: DA (dopamine) content of rat striatum reflecting DA metabolism and turnover; assay type: functional
Summary of the method: (§3)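 Male Sprague–Dawley rats (260–310 g) received compound sc in 0.9% NaCl; saline controls. Rats were decapitated 35–45 min post-injection, and hippocampus and striatum were dissected and frozen. Tissue was homogenized in 0.1 M perchloric acid with α-methyl-5-hydroxytryptophan as internal standard, centrifuged and filtered, then analysed by HPLC-EC at 0.85 V (mobile phase pH 2.69, 35 °C). Values are percent of control, mean ± SEM.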

Rattus norvegicus [7] = species on record: Rattus norvegicus; experiment: 5-HT content of rat hippocampus reflecting 5-HT metabolism and turnover; assay type: functional; design: concentration or dose not given beside the values; summary of the method: as §3
Rattus norvegicus [8] = species on record: Rattus norvegicus; experiment: DOPAC (3,4-dihydroxyphenylacetic acid) content of rat striatum reflecting DA metabolism and turnover; assay type: functional; design: concentration or dose not given beside the values; summary of the method: as §3
Rattus norvegicus [9] = species on record: Rattus norvegicus; experiment: 5-HIAA (5-Hydroxyindoleacetic acid) content of rat hippocampus reflecting 5-HT metabolism and turnover; assay type: functional; design: concentration or dose not given beside the values; summary of the method: as §3
Rattus norvegicus [10] = experiment: Flat body posture behavior was studied in rats after subcutaneous administration of 32 uM/Kg of compound; 4/4; assay type: functional; summary of the method: as §2
Rattus norvegicus [11] = experiment: Cage leaving response was studied in rats after subcutaneous administration of 32 uM/Kg of compound; 0/4; assay type: functional
Rattus norvegicus [12] = species on record: Rattus norvegicus; experiment: Ratio of turnover (DOPAC to DA) in rat brain striatum compared to control.; assay type: functional; summary of the method: as §3
Rattus norvegicus [13] = experiment: Forepaw treading (FPT) behavior was studied in rats after subcutaneous administration of 32 uM/Kg of compound; 4/4; assay type: functional; summary of the method: as §2
Rattus norvegicus [14] = experiment: Change in body temperature in rats after subcutaneous administration; assay type: functional; summary of the method: as §1
D(2) dopamine receptor = D(2) dopamine receptor (Homo sapiens, UniProt P14416); experiment: In vitro binding affinity towards human Dopamine receptor D2A was determined in mouse fibroblast LtK cells using [3H]raclopride; assay type: cell-based
Summary of the method: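 Membranes from Ltk− mouse fibroblasts stably expressing human D2A receptors, at 80–100 pM receptor. Buffer was 50 mM Tris-HCl, 120 mM NaCl, 5 mM KCl, 1.5 mM CaCl2, 4 mM MgCl2, 1 mM EDTA, pH 7.4. Incubation with [3H]raclopride was 60 min at 22 °C, in duplicate, with 1 μM (+)-butaclamol for nonspecific binding. Bound ligand was separated on GF/B filters; data were fitted by nonlinear regression.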

Rattus norvegicus [15] = species on record: Rattus norvegicus; experiment: Ratio of serotonin turnover (5HIAA to 5-HT) in rat brain hippocampus compared to control; assay type: functional; summary of the method: as §3
Rattus norvegicus [16] = experiment: Cage leaving response was studied in rats after subcutaneous administration of 32 uM/Kg of compound; 1/4; assay type: functional
Rattus norvegicus [17] = experiment: Flat body posture behavior was studied in rats after subcutaneous administration of 32 uM/Kg of compound; 0/4; assay type: functional; summary of the method: as §2
[18] = target: T1, 5-hydroxytryptamine receptor 1A (Rattus norvegicus, UniProt P19327); experiment: Binding affinity for 5-hydroxytryptamine 1A receptor in rat brain tissue using [3H]8-OH-DPAT as radioligand; assay type: tissue-based
T1 sequence (P19327 whole entry): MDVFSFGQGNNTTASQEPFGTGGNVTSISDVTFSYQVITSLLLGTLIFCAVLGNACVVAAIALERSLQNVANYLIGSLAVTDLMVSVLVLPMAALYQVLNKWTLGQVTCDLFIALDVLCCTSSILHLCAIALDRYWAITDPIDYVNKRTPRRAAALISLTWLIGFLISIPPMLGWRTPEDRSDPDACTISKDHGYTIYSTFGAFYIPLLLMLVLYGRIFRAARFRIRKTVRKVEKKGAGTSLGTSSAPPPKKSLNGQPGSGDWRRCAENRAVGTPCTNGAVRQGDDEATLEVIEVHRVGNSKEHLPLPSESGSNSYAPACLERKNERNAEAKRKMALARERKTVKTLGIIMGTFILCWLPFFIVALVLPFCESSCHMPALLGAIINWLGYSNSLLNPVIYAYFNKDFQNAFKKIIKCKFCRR
Summary of the method: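 Membranes from male Sprague–Dawley rat cortex plus hippocampus, homogenized in 50 mM Tris-HCl with 4.0 mM CaCl2 and 5.7 mM ascorbic acid, pH 7.5, and preincubated 10 min at 37 °C with 10 μM pargyline. Assay used 5 mg/mL tissue and 2 nM [3H]-8-OH-DPAT, 10 min at 37 °C. Nonspecific binding was defined with 10 μM 5-HT. Bound ligand was separated on GF/B filters and counted; data were fitted by nonlinear regression.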

Rattus norvegicus [19] = experiment: Forepaw treading (FPT) behavior was studied in rats after subcutaneous administration of 32 uM/Kg of compound; 0/4; assay type: functional; summary of the method: as §2
Rattus norvegicus [20] = experiment: Flat body posture behavior was studied in rats after subcutaneous administration of 32 uM/Kg of compound; 0/5; assay type: functional
Rattus norvegicus [21] = experiment: Forepaw treading (FPT) behavior was studied in rats after subcutaneous administration of 32 uM/Kg of compound; 0/5; assay type: functional
Rattus norvegicus [22] = experiment: Cage leaving response was studied in rats after subcutaneous administration of 32 uM/Kg of compound; 2/5; assay type: functional
Rattus norvegicus [23] = experiment: Flat body posture behavior was studied in rats after subcutaneous administration of 32 uM/Kg of compound; 3/5; assay type: functional; summary of the method: as §2
Rattus norvegicus [24] = experiment: Cage leaving response was studied in rats after subcutaneous administration of 32 uM/Kg of compound; 1/5; assay type: functional

D(2) dopamine receptor, sequence (P14416 whole entry): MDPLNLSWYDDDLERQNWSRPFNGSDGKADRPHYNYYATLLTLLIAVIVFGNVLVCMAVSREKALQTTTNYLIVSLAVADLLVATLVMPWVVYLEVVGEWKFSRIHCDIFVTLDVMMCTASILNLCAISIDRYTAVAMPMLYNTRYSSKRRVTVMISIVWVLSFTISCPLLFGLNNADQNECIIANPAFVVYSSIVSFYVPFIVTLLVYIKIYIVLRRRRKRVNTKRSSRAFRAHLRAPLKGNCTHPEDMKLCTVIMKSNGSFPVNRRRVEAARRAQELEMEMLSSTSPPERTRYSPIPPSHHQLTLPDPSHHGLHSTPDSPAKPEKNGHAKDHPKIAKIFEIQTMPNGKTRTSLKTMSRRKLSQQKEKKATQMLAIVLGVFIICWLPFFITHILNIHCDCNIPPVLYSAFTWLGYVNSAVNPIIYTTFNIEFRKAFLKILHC

Row | SMILES | Control (Rattus norvegicus [1]) [%] | Control (Rattus norvegicus [6]) [%] | Control (Rattus norvegicus [7]) [%] | Control (Rattus norvegicus [8]) [%] | Control (Rattus norvegicus [9]) [%] | FBP (Rattus norvegicus [10]) | Cage leaving (Rattus norvegicus [11]) | Ratio (Rattus norvegicus [12]) | FPT (Rattus norvegicus [13]) | Change of body temperature (Rattus norvegicus [14]) [°C] | Ki (D(2) dopamine receptor) [nM] | Ratio (Rattus norvegicus [15]) | Ki [18] [nM] | FPT (Rattus norvegicus [21]) | further results
1 | CCCN(CCC)[C@@H]1CCc2cccc(O)c2C1 | 105 | 108 | 130 | 109 | 80 | – | – | – | – | – | – | – | – | – | Cage leaving (Rattus norvegicus [2]): 0; Change of body temperature (Rattus norvegicus [3]): -2.6 °C; FBP (Rattus norvegicus [4]): 7; FPT (Rattus norvegicus [5]): 7
2 | CCCN(CCC)[C@@H]1CCc2cccc(O)c2[C@@H]1C | 196 | 83 | 121 | 225 | 88 | 4 | 0 | 275 | 4 | -0.2 | 30 | 72 | – | – | –
3 | CCCN(CCC)[C@H]1CCc2cccc(OC)c2[C@H]1C | 53 | 118 | 81 | 80 | 79 | – | – | 69 | – | -1.2 | 1050 | 96 | 285 | – | Cage leaving (Rattus norvegicus [16]): 1; FBP (Rattus norvegicus [17]): 0; FPT (Rattus norvegicus [19]): 0
4 | CCCN(CCC)[C@H]1CCc2cccc(C(=O)OC)c2[C@H]1C | 104 | 96 | 86 | 97 | 112 | – | – | 103 | – | -0.1 | – | 131 | 417 | 0 | FBP (Rattus norvegicus [20]): 0; Cage leaving (Rattus norvegicus [22]): 2
5 | CCCN(CCC)[C@@H]1CCc2cccc(OC)c2[C@@H]1C | 121 | 89 | 108 | 134 | 76 | 4 | 0 | 151 | 4 | -2.5 | 33.9 | 70 | 6 | – | –
6 | CCCN(CCC)[C@@H]1CCc2ccccc2[C@@H]1C | 168 | 95 | 94 | 152 | 92 | – | – | 164 | – | -0.7 | 87 | 98 | 49 | 0 | FBP (Rattus norvegicus [23]): 3; Cage leaving (Rattus norvegicus [24]): 1
